From ChEMBL document CHEMBL3046095, “Synthesis and antiviral activities of amide derivatives containing the alpha-aminophosphonate moiety” (J Agric Food Chem, 2008)
≈ marks a conversion by molar mass, not a printed value.

How the values were obtained:
[1] = tested on: Tobacco mosaic virus; assay: Antiviral activity against Tobacco mosaic virus (TMV) pre-treated with 500 ug/mL compound for 30 min followed by inoculation on left side of Nicotiana tabacum leaves assessed as virus inactivation effect measured 3 to 4 days post viral infection; type: functional
How it was run: (§1)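 Inactivation assay on N. tabacum leaves, with a solvent–virus mixture inoculated as control. Local lesion numbers were recorded 3–4 d after inoculation, three repetitions per compound. Inhibition % was derived from mean lesion counts relative to control.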

[2] = tested on: Tobacco mosaic virus; assay: Antiviral activity against Tobacco mosaic virus (TMV) inoculated on whole Nicotiana tabacum leaves followed by smearing with 500 ug/mL compound solution on left side of leaves assessed as viral infection curative effect measured 3 to 4 days post viral infection; type: functional
How it was run: (§2)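 Whole same-age growing N. tabacum leaves were dip-inoculated with TMV at 6 × 10^-3 mg/mL, then washed with water and dried. Compound solution was smeared on left half, solvent on right half as control. Local lesions were counted 3–4 d after inoculation, three repetitions per compound. Inhibition % = (control mean lesions − treated mean lesions)/control mean lesions × 100.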

[3] = tested on: Tobacco mosaic virus; assay: Antiviral activity against Tobacco mosaic virus (TMV) inoculated on 500 ug/mL compound smeared Nicotiana tabacum leaves assessed as protective effect against viral infection measured 3 to 4 days post viral infection; type: functional
How it was run: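 Half-leaf assay on same-age growing Nicotiana tabacum leaves: compound solution smeared on left half, solvent on right half as control. After 12 h, leaves scattered with silicon carbide were brush-inoculated with TMV at 6 × 10^-3 mg/mL. Local lesions were counted 3–4 d post-inoculation, three repetitions. Inhibition % = (control mean lesions − treated mean lesions)/control mean lesions × 100.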

[4] = tested on: Tobacco mosaic virus; assay: Antiviral activity against Tobacco mosaic virus (TMV) inoculated on whole Nicotiana tabacum leaves followed by smearing with compound solution on left side of leaves assessed as viral infection curative effect measured 3 to 4 days post viral infection; type: functional, organism-based; how it was run: as §2
[5] = tested on: Tobacco mosaic virus; assay: Antiviral activity against Tobacco mosaic virus (TMV) inoculated on whole Nicotiana tabacum leaves followed by smearing with 250 ug/mL compound solution on left side of leaves assessed as viral infection curative effect measured 3 to 4 days post viral infection; type: functional; how it was run: as §2
[6] = tested on: Tobacco mosaic virus; assay: Antiviral activity against Tobacco mosaic virus (TMV) pre-treated with 62.5 ug/mL compound for 30 min followed by inoculation on left side of Nicotiana tabacum leaves assessed as virus inactivation effect measured 3 to 4 days post viral infection; type: functional; how it was run: as §1
[7] = tested on: Tobacco mosaic virus; assay: Antiviral activity against Tobacco mosaic virus (TMV) pre-treated with compound for 30 min followed by inoculation on left side of Nicotiana tabacum leaves assessed as virus inactivation effect measured 3 to 4 days post viral infection; type: functional, organism-based; how it was run: as §1
[8] = tested on: Tobacco mosaic virus; assay: Antiviral activity against Tobacco mosaic virus (TMV) pre-treated with 125 ug/mL compound for 30 min followed by inoculation on left side of Nicotiana tabacum leaves assessed as virus inactivation effect measured 3 to 4 days post viral infection; type: functional; how it was run: as §1
[9] = tested on: Tobacco mosaic virus; assay: Antiviral activity against Tobacco mosaic virus (TMV) pre-treated with 250 ug/mL compound for 30 min followed by inoculation on left side of Nicotiana tabacum leaves assessed as virus inactivation effect measured 3 to 4 days post viral infection; type: functional; how it was run: as §1
[10] = tested on: Tobacco mosaic virus; assay: Antiviral activity against Tobacco mosaic virus (TMV) inoculated on whole Nicotiana tabacum leaves followed by smearing with 125 ug/mL compound solution on left side of leaves assessed as viral infection curative effect measured 3 to 4 days post viral infection; type: functional; how it was run: as §2

With `CCOP(=O)(OCC)C(NC(=O)c1ccccc1C(F)(F)F)c1ccccc1F` (configuration not stated) the Activity [1] was 62.2%, the Activity [2] was 2.1% and the Activity [3] was 39.2%.
In the case of `CCCOP(=O)(OCCC)C(NC(=O)c1ccccc1)c1ccccc1` (configuration not stated) [DIPROPYL BENZAMIDO(PHENYL)METHYLPHOSPHONATE], the Activity [1] is reported as 78.9%, the EC50 [4] is reported as 560 µg/mL (≈ 1490 µM) and the Activity [5] is reported as 23.9%. It also gave an Activity [2] of 42%, an Activity [6] of 10% and an EC50 [7] of 279 µg/mL (≈ 743 µM). For the same compound, the Activity [8] was 23%, the Activity [9] was 51% and the Activity [3] was 49.9%. It also gave an Activity [10] of 14%.
In the case of `CCOP(=O)(OCC)C(NC(=O)c1ccccc1)c1ccccc1F` (configuration not stated) [DIETHYL BENZAMIDO(2-FLUOROPHENYL)METHYLPHOSPHONATE], the Activity [1] is reported as 70%, the Activity [2] is reported as 32.2% and the Activity [3] is reported as 43.1%.
With `CCCOP(=O)(OCCC)C(NC(=O)c1cccc(F)c1)c1ccccc1` (configuration not stated) [DIPROPYL(3-FLUOROBENZAMIDO)(PHENYL)METHYLPHOSPHONATE] the Activity [1] was 86.6%, the EC50 [4] was 546 µg/mL (≈ 1390 µM) and the Activity [5] was 21%. The Activity [2] was 43%, the Activity [6] was 40.1% and the EC50 [7] was 150 µg/mL (≈ 381 µM). For the same compound, the Activity [8] was 46%, the Activity [9] was 65% and the Activity [3] was 50.9%. It also gave an Activity [10] of 12.9%.
For `CCOP(=O)(OCC)C(NC(=O)c1cc(OC)c(OC)c(OC)c1)c1ccccc1` (configuration not stated) [DIETHYL PHENYL(3,4,5-TRIMETHOXYBENZAMIDO)METHYLPHOSPHONATE], the Activity [1] was 45.6%, the Activity [2] was 35.6% and the Activity [3] was 42%.
`CCOP(=O)(OCC)C(NC(=O)c1ccccc1F)c1ccccc1` (configuration not stated) [DIETHYL(2-FLUOROBENZAMIDO)(PHENYL)METHYLPHOSPHONATE] was tested, and the Activity [1] was 78%, the EC50 [4] was 256 µg/mL (≈ 700 µM) and the Activity [5] was 49%. The Activity [2] was 53.6%, the Activity [6] was 36.7% and the EC50 [7] was 119 µg/mL (≈ 326 µM). For the same compound, the Activity [8] was 47.2%, the Activity [9] was 70.9% and the Activity [3] was 42%. For the same compound, the Activity [10] was 34%.
`CCOP(=O)(OCC)C(NC(=O)c1ccccc1Cl)c1ccccc1` (configuration not stated) [DIETHYL(2-CHLOROBENZAMIDO)(PHENYL)METHYLPHOSPHONATE] gave an Activity [1] of 90.6%, an Activity [2] of 19% and an Activity [6] of 59%. For the same compound, the EC50 [7] was 60 µg/mL (≈ 157 µM), the Activity [8] was 60.9% and the Activity [9] was 82.2%. For the same compound, the Activity [3] was 58%.
With `CCOP(=O)(OCC)C(NC(=O)c1ccc(F)cc1)c1ccccc1` (configuration not stated) [DIETHYL(4-FLUOROBENZAMIDO)(PHENYL)METHYLPHOSPHONATE] the Activity [1] was 99.1%, the Activity [2] was 19.2% and the Activity [6] was 70%. For the same compound, the EC50 [7] was 54.8 µg/mL (≈ 150 µM), the Activity [8] was 76.1% and the Activity [9] was 100%. It also gave an Activity [3] of 65.7%.
`CNCC(=O)N[C@@H](CO)C(=O)N[C@H]1[C@H](O)[C@@H](O)[C@H](n2ccc(N)nc2=O)O[C@@H]1C(N)=O` [NINGNANMYCIN] was tested, and the Activity [1] was 100%, the EC50 [4] was 246 µg/mL (≈ 555 µM) and the Activity [5] was 51%. The Activity [2] was 55.4%, the Activity [6] was 69% and the EC50 [7] was 55.6 µg/mL (≈ 125 µM). It also gave an Activity [8] of 78.4%, an Activity [9] of 100% and an Activity [3] of 60.2%. For the same compound, the Activity [10] was 40.9%.
`CCOP(=O)(OCC)C(NC(=O)c1ccccc1)c1ccccc1` (configuration not stated) [DIETHYL BENZAMIDO(PHENYL)METHYLPHOSPHONATE] showed an Activity [1] of 42.4%, an Activity [2] of 8.7% and an Activity [3] of 39.1%.
With `CCOP(=O)(OCC)C(NC(=O)c1cccc(F)c1)c1ccccc1F` (configuration not stated) the Activity [1] was 70.7%, the Activity [2] was 6.2% and the Activity [3] was 41%.
With `CCCOP(=O)(OCCC)C(NC(=O)c1ccccc1C(F)(F)F)c1ccccc1` (configuration not stated) [DIPROPYL PHENYL(2-(TRIFLUOROMETHYL)BENZAMIDO)METHYLPHOSPHONATE] the Activity [1] was 80%, the EC50 [4] was 422 µg/mL (≈ 952 µM) and the Activity [5] was 38%. It also gave an Activity [2] of 53.7%, an Activity [6] of 31.2% and an EC50 [7] of 199 µg/mL (≈ 449 µM). The Activity [8] was 39.2%, the Activity [9] was 60% and the Activity [3] was 44%. For the same compound, the Activity [10] was 31.6%.
With `CCOP(=O)(OCC)C(NC(=O)c1ccccc1C(F)(F)F)c1ccccc1` (configuration not stated) [DIETHYL PHENYL(2-(TRIFLUOROMETHYL)BENZAMIDO)METHYLPHOSPHONATE] the Activity [1] was 45.3%, the Activity [2] was 2.4% and the Activity [3] was 41.1%.
With `CCOP(=O)(OCC)C(NC(=O)/C=C/c1ccccc1)c1ccccc1` (configuration not stated) [(E)-DIETHYL CINNAMAMIDO(PHENYL)METHYLPHOSPHONATE] the Activity [1] was 88.2%, the EC50 [4] was 439 µg/mL (≈ 1180 µM) and the Activity [5] was 39.9%. For the same compound, the Activity [2] was 50%, the Activity [6] was 49.1% and the EC50 [7] was 65.2 µg/mL (≈ 175 µM). For the same compound, the Activity [8] was 61.2%, the Activity [9] was 79.9% and the Activity [3] was 58.7%. The Activity [10] was 32.3%.
In the case of `CCOP(=O)(OCC)C(NC(=O)c1cccc(F)c1)c1ccccc1` (configuration not stated) [DIETHYL(3-FLUOROBENZAMIDO)(PHENYL)METHYLPHOSPHONATE], the Activity [1] is reported as 82.1%, the Activity [2] is reported as 24.6% and the Activity [3] is reported as 56%.
Compound `CCOP(=O)(OCC)C(NC(=O)/C=C/c1ccccc1)c1ccccc1F` (configuration not stated) has an Activity [1] of 51.5%, an Activity [2] of 22.4% and an Activity [3] of 39%.
`CCOP(=O)(OCC)C(NC(=O)c1ccccc1F)c1ccccc1F` (configuration not stated) was tested, and the Activity [1] was 80%, the Activity [2] was 20.8% and the Activity [3] was 50%.
Compound `CCOP(=O)(OCC)C(NC(=O)c1cc(OC)c(OC)c(OC)c1)c1ccccc1F` (configuration not stated) has an Activity [1] of 33.7%, an Activity [2] of 17.1% and an Activity [3] of 41.2%.
With `CCOP(=O)(OCC)C(NC(=O)c1ccccc1Cl)c1ccccc1F` (configuration not stated) the Activity [1] was 39%, the Activity [2] was 19.7% and the Activity [3] was 40.9%.
Compound `CCCOP(=O)(OCCC)C(NC(=O)c1cc(OC)c(OC)c(OC)c1)c1ccccc1` (configuration not stated) [DIPROPYL PHENYL(3,4,5-TRIMETHOXYBENZAMIDO)METHYLPHOSPHONATE] has an Activity [1] of 83.4%, an EC50 [4] of 250 µg/mL (≈ 537 µM) and an Activity [5] of 50.6%. The Activity [2] was 55%, the Activity [6] was 28.8% and the EC50 [7] was 210 µg/mL (≈ 451 µM). It also gave an Activity [8] of 30.3%, an Activity [9] of 61% and an Activity [3] of 58.8%. The Activity [10] was 40.9%.
